Assay results from ChEMBL document CHEMBL6115035 (J Med Chem, 2025).
Each block holds one molecule with its values, some of them ahead of it. Activity calls are given as the source filed them. The rule behind the calls is not given here.

Tests used:
VCaP [1] = experiment: Antiproliferative activity against human VCaP cells measured after 5 days by Cell Titer-Glo assay; type: functional, cell-based; settings: 120 h
In short: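 Cells were seeded and incubated overnight at 37 °C, 5% CO2. Serial compound dilutions were then added. Viability was read by CellTiter-Glo luminescence after 5 days, and IC50 was obtained by curve fitting.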

VCaP [2] = experiment: Antitumor activity against human VCaP cells xenografted in mouse assessed as reduction in tumor growth at 0.5 to 1.5 mg/kg, ip treated for 27 days; type: functional, organism-based; settings: dose 0.5-1.5 mg/kg, time 27.0 day
In short: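 VCaP CRPC cells (5×10^6) were injected […] NSG or CB17SCID mice. Dosing began at tumours of ~200–400 mm3: 0.5 or 1.5 mg/kg i.p. for 27 days. Vehicle was 20% PEG400, 6% Cremophor EL, 74% PBS. Tumours were collected at the end for Western blot.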

VCaP [3] = experiment: Downregulation of RAD51 expression in human VCaP cells at 10 to 300 nM pretreated for 2 hrs followed by compound washout measured after 12 hrs by Western blot analysis; type: functional, cell-based; settings: dose 10-300 nM
CDK9/cyclin T1 = CDK9/cyclin T1 (Homo sapiens, UniProt P50750); experiment: Inhibition of CDK9/Cyclin T1 (unknown origin) by ADP-Glo kinase assay; type: protein-complex assay
CDK7/Cyclin H/MNAT1 = CDK7/Cyclin H/MNAT1 (Homo sapiens, UniProt P50613); experiment: Inhibition of CDK7/cyclin H/MAT1 (unknown origin) by ADP-Glo kinase assay; type: protein-complex assay
[4] = target: Cyclin-dependent kinase 4/cyclin D1 (Homo sapiens, UniProt P11802); experiment: Inhibition of CDK4/Cyclin D1 (unknown origin) by ADP-Glo kinase assay; type: protein-complex assay
[5] = target: T1, Cyclin-dependent kinase 5/CDK5 activator 1 (Homo sapiens, UniProt Q00535); experiment: Inhibition of CDK5/p35NCK (unknown origin) by ADP-Glo kinase assay; type: protein-complex assay
VCaP [6] = experiment: Upregulation of c-PARP expression in human VCaP cells at 10 to 300 nM pretreated for 2 hrs followed by compound washout measured after 12 hrs by Western blot analysis; type: functional, cell-based; settings: dose 10-300 nM
In short: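 VCaP cells were grown in DMEM GlutaMAX with 10% FBS and P/S. After treatment they were washed with cold PBS and lysed in RIPA with protease inhibitors. Equal protein was run on 4–12% Bis-Tris SDS-PAGE, transferred to nitrocellulose, and probed for cleaved PARP with α-tubulin as loading control. Detection used HRP secondary antibodies.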

CDK1/Cyclin E = CDK1/Cyclin E (Homo sapiens, UniProt P06493); experiment: Inhibition of CDK1/Cyclin E1 (unknown origin) by ADP-Glo kinase assay; type: protein-complex assay
In short: (§1)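 Kinase inhibition was measured by ADP-Glo assay. IC50 values are means of three independent experiments.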

[7] = target: T1, Cyclin-dependent kinase 5/CDK5 activator 1; experiment: Inhibition of CDK5/p25NCK (unknown origin) by ADP-Glo kinase assay; type: protein-complex assay
CDK1/Cyclin A = CDK1/Cyclin A (Homo sapiens, UniProt P06493); experiment: Inhibition of CDK1/Cyclin A2 (unknown origin) by ADP-Glo kinase assay; type: protein-complex assay; in short: as §1
CDK6/cyclin D1 = CDK6/cyclin D1 (Homo sapiens, UniProt Q00534); experiment: Inhibition of CDK6/cyclin D1 (unknown origin) by ADP-Glo kinase assay; type: protein-complex assay
CDK9/Cyclin K = CDK9/Cyclin K (Homo sapiens, UniProt P50750); experiment: Inhibition of CDK9/Cyclin K (unknown origin) by ADP-Glo kinase assay; type: protein-complex assay
CDK8/Cyclin C = CDK8/Cyclin C (Homo sapiens, UniProt P49336); experiment: Inhibition of CDK8/Cyclin C (unknown origin) by ADP-Glo kinase assay; type: protein-complex assay
[8] = target: Cyclin-C/Cyclin-dependent kinase 19 (Homo sapiens, UniProt Q9BWU1); experiment: Inhibition of CDK19/Cyclin C (unknown origin) by ADP-Glo kinase assay; type: protein-complex assay
[9] = target: Cyclin-Y/Cyclin-dependent kinase 16 (Homo sapiens, UniProt Q00536); experiment: Inhibition of CDK16/cyclin Y (unknown origin) by ADP-Glo kinase assay; type: protein-complex assay
VCaP [10] = experiment: Antiproliferative activity against human VCaP cells assessed as irreversible cell growth inhibition pretreated for 6 hrs followed by compound washout and subsequent addition of compound-free medium measured after 5 days by Cell Titer-Glo assay; type: functional, cell-based
In short: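 VCaP cells (DMEM GlutaMAX, 10% FBS) were exposed to compound for 6 h. The compound was then removed and cells were grown in compound-free medium for 5 days before the viability read-out.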

[11] = target: Cyclin-dependent kinase 13 (Homo sapiens) (UniProt Q14004); experiment: Binding affinity to CDK13 in human VCaP cells incubated for 4 hrs by streptavidin-biotin pull down assay; type: cell-based
In short: (§2)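 VCaP cells were treated with a biotinylated probe for 4 h and lysed in RIPA buffer. Lysate was incubated with streptavidin beads overnight at 4 °C. Beads were washed three times with PBST (0.1% Tween) and eluted in 2X SDS loading buffer. Proteins were separated by SDS-PAGE.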

[12] = target: Cyclin-dependent kinase 12 (Homo sapiens) (UniProt Q9NYV4); experiment: Binding affinity to CDK12 in human VCaP cells incubated for 4 hrs by streptavidin-biotin pull down assay; type: cell-based; in short: as §2

T1 sequence (Q00535 whole entry): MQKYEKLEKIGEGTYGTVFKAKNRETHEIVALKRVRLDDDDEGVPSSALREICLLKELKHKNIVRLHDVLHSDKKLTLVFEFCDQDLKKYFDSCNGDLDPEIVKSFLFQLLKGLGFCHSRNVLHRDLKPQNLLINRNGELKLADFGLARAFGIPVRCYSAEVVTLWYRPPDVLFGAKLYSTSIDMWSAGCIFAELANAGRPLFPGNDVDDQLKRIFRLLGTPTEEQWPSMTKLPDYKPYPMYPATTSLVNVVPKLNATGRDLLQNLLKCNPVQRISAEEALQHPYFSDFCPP
T1 sequence (Q15078 whole entry, further chain): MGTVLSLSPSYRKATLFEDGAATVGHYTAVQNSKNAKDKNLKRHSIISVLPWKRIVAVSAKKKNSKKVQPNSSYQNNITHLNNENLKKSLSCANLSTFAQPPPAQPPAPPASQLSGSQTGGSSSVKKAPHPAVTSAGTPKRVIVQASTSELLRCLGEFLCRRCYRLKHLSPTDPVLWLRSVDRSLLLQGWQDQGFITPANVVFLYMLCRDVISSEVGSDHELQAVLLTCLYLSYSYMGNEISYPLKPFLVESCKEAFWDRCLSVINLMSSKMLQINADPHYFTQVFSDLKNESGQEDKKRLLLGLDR
Chain of CDK6/cyclin D1 (P24385 whole entry): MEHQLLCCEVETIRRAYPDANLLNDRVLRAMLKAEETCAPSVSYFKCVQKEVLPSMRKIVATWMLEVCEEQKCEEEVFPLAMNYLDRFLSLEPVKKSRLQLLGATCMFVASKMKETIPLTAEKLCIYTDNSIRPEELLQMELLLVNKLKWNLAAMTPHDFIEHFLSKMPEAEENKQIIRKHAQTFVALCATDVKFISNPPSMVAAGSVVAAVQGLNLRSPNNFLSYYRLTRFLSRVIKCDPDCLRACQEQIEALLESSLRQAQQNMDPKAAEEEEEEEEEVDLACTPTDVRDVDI
Chain of CDK6/cyclin D1 (Q00534 whole entry): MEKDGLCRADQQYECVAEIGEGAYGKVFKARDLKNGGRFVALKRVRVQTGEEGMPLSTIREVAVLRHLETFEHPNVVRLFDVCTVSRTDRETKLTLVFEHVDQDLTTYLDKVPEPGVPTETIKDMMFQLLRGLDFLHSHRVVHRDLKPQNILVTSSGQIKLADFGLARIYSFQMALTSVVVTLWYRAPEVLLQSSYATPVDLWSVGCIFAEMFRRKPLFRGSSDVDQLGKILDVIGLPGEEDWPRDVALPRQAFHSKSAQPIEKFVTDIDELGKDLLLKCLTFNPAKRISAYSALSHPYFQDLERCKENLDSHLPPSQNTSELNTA
Chain of CDK9/Cyclin K (P50750 whole entry): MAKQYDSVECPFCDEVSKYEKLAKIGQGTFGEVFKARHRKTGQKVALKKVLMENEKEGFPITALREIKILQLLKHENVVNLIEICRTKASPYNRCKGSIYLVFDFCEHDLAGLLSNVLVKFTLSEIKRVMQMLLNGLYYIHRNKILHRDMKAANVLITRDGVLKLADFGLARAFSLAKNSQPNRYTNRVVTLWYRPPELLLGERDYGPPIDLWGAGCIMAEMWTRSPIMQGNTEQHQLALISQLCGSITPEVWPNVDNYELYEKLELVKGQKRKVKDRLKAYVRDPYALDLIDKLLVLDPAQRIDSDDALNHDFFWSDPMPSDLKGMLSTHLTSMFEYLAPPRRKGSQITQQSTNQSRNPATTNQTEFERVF
Chain of CDK9/Cyclin K (O75909 whole entry, further chain): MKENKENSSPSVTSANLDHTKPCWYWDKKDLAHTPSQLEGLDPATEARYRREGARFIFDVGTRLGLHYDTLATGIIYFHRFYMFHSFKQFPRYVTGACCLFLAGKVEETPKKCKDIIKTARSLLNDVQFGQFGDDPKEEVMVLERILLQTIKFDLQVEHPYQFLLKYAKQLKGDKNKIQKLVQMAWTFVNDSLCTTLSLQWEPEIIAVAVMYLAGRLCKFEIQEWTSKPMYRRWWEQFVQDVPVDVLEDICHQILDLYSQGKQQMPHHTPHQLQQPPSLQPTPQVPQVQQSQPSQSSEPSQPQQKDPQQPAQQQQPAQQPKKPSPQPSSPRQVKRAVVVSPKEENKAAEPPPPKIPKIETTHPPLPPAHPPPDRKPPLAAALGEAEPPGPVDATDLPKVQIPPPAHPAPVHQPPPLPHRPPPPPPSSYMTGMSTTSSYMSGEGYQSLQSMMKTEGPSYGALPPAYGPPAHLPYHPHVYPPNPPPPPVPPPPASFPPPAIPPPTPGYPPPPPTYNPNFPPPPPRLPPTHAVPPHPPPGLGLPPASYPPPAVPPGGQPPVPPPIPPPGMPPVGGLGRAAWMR
Chain of CDK9/cyclin T1 (O60563 whole entry): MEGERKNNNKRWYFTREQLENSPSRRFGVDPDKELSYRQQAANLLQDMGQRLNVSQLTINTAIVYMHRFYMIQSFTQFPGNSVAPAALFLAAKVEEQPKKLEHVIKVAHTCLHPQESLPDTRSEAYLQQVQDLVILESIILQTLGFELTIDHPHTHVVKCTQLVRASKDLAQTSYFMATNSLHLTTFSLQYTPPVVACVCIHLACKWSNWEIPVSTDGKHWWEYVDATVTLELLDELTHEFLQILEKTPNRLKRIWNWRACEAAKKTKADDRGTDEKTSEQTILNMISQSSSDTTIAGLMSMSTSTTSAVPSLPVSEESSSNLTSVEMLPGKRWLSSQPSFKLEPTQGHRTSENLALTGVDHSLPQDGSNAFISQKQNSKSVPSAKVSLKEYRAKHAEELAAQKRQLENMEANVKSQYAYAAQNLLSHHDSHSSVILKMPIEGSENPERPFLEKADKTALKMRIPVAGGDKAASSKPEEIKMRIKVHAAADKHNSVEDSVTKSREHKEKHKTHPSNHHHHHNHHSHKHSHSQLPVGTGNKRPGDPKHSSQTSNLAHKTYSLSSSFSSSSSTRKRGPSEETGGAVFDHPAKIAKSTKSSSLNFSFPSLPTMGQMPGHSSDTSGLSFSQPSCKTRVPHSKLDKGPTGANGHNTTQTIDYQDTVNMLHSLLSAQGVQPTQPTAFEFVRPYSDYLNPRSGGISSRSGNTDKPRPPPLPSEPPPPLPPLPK
Chain of CDK9/cyclin T1 (P50750 whole entry): as the sequence (P50750 whole entry) above
Chain of Cyclin-Y/Cyclin-dependent kinase 16 (Q00536 whole entry): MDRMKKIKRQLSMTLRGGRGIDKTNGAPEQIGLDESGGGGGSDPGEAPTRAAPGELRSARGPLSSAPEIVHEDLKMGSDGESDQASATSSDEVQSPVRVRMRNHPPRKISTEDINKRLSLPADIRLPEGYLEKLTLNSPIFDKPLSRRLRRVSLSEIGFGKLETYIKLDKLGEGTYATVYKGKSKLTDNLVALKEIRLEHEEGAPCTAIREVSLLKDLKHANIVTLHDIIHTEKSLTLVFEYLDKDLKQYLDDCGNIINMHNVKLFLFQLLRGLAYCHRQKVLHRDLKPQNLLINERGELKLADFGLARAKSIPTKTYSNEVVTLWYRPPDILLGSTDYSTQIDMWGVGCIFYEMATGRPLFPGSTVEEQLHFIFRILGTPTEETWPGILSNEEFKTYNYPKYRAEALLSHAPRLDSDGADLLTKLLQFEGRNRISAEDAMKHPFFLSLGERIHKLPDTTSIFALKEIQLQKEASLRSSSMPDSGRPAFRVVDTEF
Chain of Cyclin-Y/Cyclin-dependent kinase 16 (Q8ND76 whole entry, further chain): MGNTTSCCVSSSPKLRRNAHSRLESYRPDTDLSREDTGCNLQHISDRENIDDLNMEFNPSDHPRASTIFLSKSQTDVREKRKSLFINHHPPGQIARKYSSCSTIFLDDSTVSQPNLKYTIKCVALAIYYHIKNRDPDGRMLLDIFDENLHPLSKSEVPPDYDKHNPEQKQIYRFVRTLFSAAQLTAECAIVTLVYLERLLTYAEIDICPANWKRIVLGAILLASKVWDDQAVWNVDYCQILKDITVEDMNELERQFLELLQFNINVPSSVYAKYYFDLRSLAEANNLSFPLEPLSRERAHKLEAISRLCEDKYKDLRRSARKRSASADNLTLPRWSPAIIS
Chain of CDK7/Cyclin H/MNAT1 (P51946 whole entry): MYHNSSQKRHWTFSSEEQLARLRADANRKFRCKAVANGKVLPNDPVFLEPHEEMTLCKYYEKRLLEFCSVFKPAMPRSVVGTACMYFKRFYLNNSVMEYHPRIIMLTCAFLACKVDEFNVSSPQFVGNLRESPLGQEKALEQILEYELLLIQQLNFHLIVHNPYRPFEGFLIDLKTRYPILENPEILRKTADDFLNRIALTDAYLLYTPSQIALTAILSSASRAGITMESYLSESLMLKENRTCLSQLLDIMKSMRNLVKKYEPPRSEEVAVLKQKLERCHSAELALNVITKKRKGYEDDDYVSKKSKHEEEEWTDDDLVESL
Chain of CDK7/Cyclin H/MNAT1 (P50613 whole entry): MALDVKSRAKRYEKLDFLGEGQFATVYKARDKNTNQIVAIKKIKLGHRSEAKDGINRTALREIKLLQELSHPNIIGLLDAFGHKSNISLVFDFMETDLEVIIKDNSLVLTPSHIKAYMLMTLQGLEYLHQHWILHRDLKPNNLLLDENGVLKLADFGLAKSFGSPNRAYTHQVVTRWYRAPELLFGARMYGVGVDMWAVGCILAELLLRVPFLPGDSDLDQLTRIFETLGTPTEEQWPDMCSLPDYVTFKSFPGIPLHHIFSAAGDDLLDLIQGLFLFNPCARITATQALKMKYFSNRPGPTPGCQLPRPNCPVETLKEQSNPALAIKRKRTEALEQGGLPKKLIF
Chain of CDK7/Cyclin H/MNAT1 (P51948 whole entry, further chain): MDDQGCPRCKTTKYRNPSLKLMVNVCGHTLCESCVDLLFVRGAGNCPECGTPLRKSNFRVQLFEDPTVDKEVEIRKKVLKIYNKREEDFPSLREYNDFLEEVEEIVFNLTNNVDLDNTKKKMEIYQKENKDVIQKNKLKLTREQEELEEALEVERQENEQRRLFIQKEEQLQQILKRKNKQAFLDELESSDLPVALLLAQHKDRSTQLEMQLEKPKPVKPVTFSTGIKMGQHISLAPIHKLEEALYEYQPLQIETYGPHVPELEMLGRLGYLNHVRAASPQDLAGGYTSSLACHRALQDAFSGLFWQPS

IC50 (VCaP [1]): 0.0043 µM
Structure (SMILES): C=CC(=O)Nc1cc(N(C(=O)NCc2ccccc2)[C@H]2CC[C@H](Nc3ccc(C#N)cn3)CC2)ccc1N1CCN(C)[C@@H](C)C1

Structure (SMILES): Cn1ncc(Cl)c1-c1cc(C(=O)N[C@H](CN)Cc2ccc(F)c(F)c2)oc1Cl
Activity (VCaP [2]): Active

Structure (SMILES): Cn1cc(-c2ccc(N(C(=O)NCc3ccccc3)[C@H]3CC[C@H](Nc4ccc(C#N)cn4)CC3)cc2)ccc1=O
Activity (VCaP [3]): inactive
IC50 (CDK9/cyclin T1): 0.515 µM
IC50 (CDK7/Cyclin H/MNAT1): 0.679 µM
IC50 [4]: 5.28 µM
IC50 [5]: 5.07 µM
Activity (VCaP [6]): inactive
IC50 (CDK1/Cyclin E): > 10 µM
IC50 [7]: 4.86 µM
IC50 (CDK1/Cyclin A): > 10 µM
IC50 (CDK6/cyclin D1): 8.79 µM
IC50 (CDK9/Cyclin K): 0.716 µM
IC50 (CDK8/Cyclin C): > 10 µM
IC50 [8]: > 10 µM
IC50 [9]: > 10 µM

Structure (SMILES): Cn1cc(-n2cnc3c(NCc4nc5cc(Cl)c(Cl)cc5[nH]4)nc(N4CCOCC4)nc32)cn1
inhibition (VCaP [10]): inactive

Activity [11]: Active
Activity [12]: Active
Structure (SMILES): C=CC(=O)Nc1cc(N(C(=O)NCc2ccccc2)[C@H]2CC[C@H](Nc3ccc(C#N)cn3)CC2)ccc1N1CCC(N(C)C(=O)CCOCCOCCOCCOCCNC(=O)CCCC[C@@H]2SC[C@@H]3NC(=O)N[C@@H]32)CC1

IC50 (VCaP [1]): 0.0763 µM
Structure (SMILES): C=CC(=O)Nc1cc(N(C(=O)NCc2ccccc2)[C@H]2CC[C@H](Nc3ccc(C#N)cn3)CC2)ccc1N1C[C@H]2C[C@@H]1CN2C
